# Test results from ChEMBL document CHEMBL3872252, “New bithiazolyl hydrazones: Novel synthesis, characterization and antitubercular evaluation” (Bioorg Med Chem Lett, 2017).
# Experiments:
# [1] = Antitubercular activity against Mycobacterium bovis BCG ATCC 35743 dormant stage measured on day 12 by nitrate reductase based two-fold dilution assay; format: functional, Mycobacterium bovis BCG str. ATCC 35743; conditions: Mycobacterium tuberculosis variant bovis BCG, ATCC 35743, 288 h
# [2] = Selectivity index, ratio of GI50 for human HCT116 cells to MIC90 for Mycobacterium bovis BCG ATCC 35743 dormant stage; format: toxicity, cell-based, HCT-116; conditions: read-out: Selectivity Index
# Outline: (§1)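 Cytotoxicity was measured on human MCF-7, HCT116 and THP-1 cells by MTT assay, with paclitaxel as reference. The selectivity index is GI50 for the given cell line divided by MIC90 for the given mycobacterial strain and stage.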
# [3] = Selectivity index, ratio of GI50 for human HCT116 cells to MIC90 for Mycobacterium bovis BCG ATCC 35743 active stage; format: toxicity, cell-based, HCT-116; conditions: read-out: Selectivity Index
# Outline: (§2)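 Cytotoxicity was measured on human MCF-7, HCT116 and THP-1 cells by MTT assay, with paclitaxel as reference. GI50 is the concentration inhibiting 50% of cell growth. The selectivity index is GI50 for the given cell line divided by MIC90 for the given mycobacterial strain and stage.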
# [4] = test system: Escherichia coli; experiment: Growth inhibition of Escherichia coli at 30 ug/ml; format: functional; conditions: read-out: GI
# [5] = test system: Bacillus subtilis; experiment: Growth inhibition of Bacillus subtilis at 3 ug/ml; format: functional; conditions: read-out: GI
# Outline: (§3)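 Screened against Gram-negative E. coli and P. aeruginosa and Gram-positive S. aureus and B. subtilis. Compound was tested at 3 µg/ml, and the read-out is percent growth inhibition.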
# [6] = test system: Staphylococcus aureus; experiment: Growth inhibition of Staphylococcus aureus at 3 ug/ml; format: functional; conditions: read-out: GI; outline: as §3
# [7] = Antitubercular activity against Mycobacterium bovis BCG ATCC 35743 active stage measured on day 8 by nitrate reductase based two-fold dilution assay; format: functional, Mycobacterium bovis BCG str. ATCC 35743; conditions: Mycobacterium tuberculosis variant bovis BCG, ATCC 35743, 192 h
# [8] = Cytotoxicity against human THP1 cells by MTT assay; format: toxicity, cell-based, THP-1
# [9] = Antitubercular activity against Mycobacterium tuberculosis H37Ra ATCC 25177 dormant stage measured on day 12 by XTT reduction menadione based two-fold dilution assay; format: functional; conditions: ATCC 25177, 288 h
# Outline: (§4)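 M. tuberculosis H37Ra ATCC 25177 was exposed to 0.7–100 μg/mL in two-fold steps (0.7, 1.5, 3.1 … 100). Active stage was read after 8 days and dormant stage after 12 days of incubation. Inhibition was read by XTT reduction menadione assay (XRMA), absorbance 470 nm. MIC90 is the concentration giving ≥90% inhibition (µg/mL).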
# [10] = Cytotoxicity against human MCF7 cells by MTT assay; format: toxicity, cell-based
# [11] = test system: Staphylococcus aureus; experiment: Growth inhibition of Staphylococcus aureus at 30 ug/ml; format: functional; conditions: read-out: GI
# [12] = test system: Bacillus subtilis; experiment: Growth inhibition of Bacillus subtilis at 30 ug/ml; format: functional; conditions: read-out: GI
# [13] = Antitubercular activity against Mycobacterium tuberculosis H37Ra ATCC 25177 active stage infected in human THP1 cells measured on day 8 by nitrate reductase assay; format: functional, THP-1; conditions: ATCC 25177, 192 h
# [14] = Selectivity index, ratio of GI50 for human THP1 cells to MIC90 for Mycobacterium tuberculosis H37Ra ATCC 25177 dormant stage; format: toxicity, cell-based, THP-1; conditions: read-out: Selectivity Index; outline: as §1
# [15] = test system: Escherichia coli; experiment: Growth inhibition of Escherichia coli at 3 ug/ml; format: functional; conditions: read-out: GI; outline: as §3
# [16] = test system: Staphylococcus aureus; experiment: Growth inhibition of Staphylococcus aureus at 10 ug/ml; format: functional; conditions: read-out: GI
# [17] = test system: Bacillus subtilis; experiment: Antibacterial activity against Bacillus subtilis; format: functional
# [18] = test system: Escherichia coli; experiment: Antibacterial activity against Escherichia coli; format: functional
# [19] = test system: Pseudomonas aeruginosa; experiment: Growth inhibition of Pseudomonas aeruginosa at 3 ug/ml; format: functional; conditions: read-out: GI; outline: as §3
# [20] = test system: Escherichia coli; experiment: Growth inhibition of Escherichia coli at 10 ug/ml; format: functional; conditions: read-out: GI
# [21] = Antitubercular activity against Mycobacterium tuberculosis H37Ra ATCC 25177 active stage measured on day 8 by XTT reduction menadione based two-fold dilution assay; format: functional; conditions: ATCC 25177, 192 h; outline: as §4
# [22] = Selectivity index, ratio of GI50 for human HCT116 cells to MIC90 for Mycobacterium tuberculosis H37Ra ATCC 25177 dormant stage; format: toxicity, cell-based, HCT-116; conditions: read-out: Selectivity Index; outline: as §1
# [23] = test system: Bacillus subtilis; experiment: Growth inhibition of Bacillus subtilis at 10 ug/ml; format: functional; conditions: read-out: GI
# [24] = test system: Pseudomonas aeruginosa; experiment: Growth inhibition of Pseudomonas aeruginosa at 10 ug/ml; format: functional; conditions: read-out: GI
# [25] = Cytotoxicity against human HCT116 cells by MTT assay; format: toxicity, cell-based, HCT-116
# [26] = Antitubercular activity against Mycobacterium tuberculosis H37Ra ATCC 25177 dormant stage infected in human THP1 cells measured on day 12 by nitrate reductase assay; format: functional, THP-1; conditions: ATCC 25177, 288 h
# [27] = test system: Pseudomonas aeruginosa; experiment: Growth inhibition of Pseudomonas aeruginosa at 30 ug/ml; format: functional; conditions: read-out: GI
# [28] = test system: Staphylococcus aureus; experiment: Antibacterial activity against Staphylococcus aureus; format: functional
# [29] = Selectivity index, ratio of GI50 for human HCT116 cells to MIC90 for Mycobacterium tuberculosis H37Ra ATCC 25177 active stage; format: toxicity, cell-based, HCT-116; conditions: read-out: Selectivity Index; outline: as §2
# [30] = test system: Pseudomonas aeruginosa; experiment: Antibacterial activity against Pseudomonas aeruginosa; format: functional
compound,measurement,setting,value
C/C(=N\Nc1nc(-c2ccc(Br)cc2)cs1)c1sc(-c2ccccc2)nc1C,IC50,[1],> 100 µg/mL
same,MIC90,[1],> 100 µg/mL
same,selectivity ratio,[2],1
same,selectivity ratio,[3],1
same,inhibition of growth at 30 µg/mL,[4],96.7%
same,inhibition of growth at 3 µg/mL,[5],92.3%
same,inhibition of growth at 3 µg/mL,[6],92.8%
same,IC50,[7],> 100 µg/mL
same,MIC90,[7],> 100 µg/mL
same,GI50,[8]; THP1 cells,48.9 µg/mL
same,GI90,[8]; thp-1,> 100 µg/mL
same,IC50,[9],0.14 µg/mL
same,MIC90,[9],57.7 µg/mL
same,GI50,[10]; MCF7 cells,26.3 µg/mL
same,GI90,[10]; mcf7,> 100 µg/mL
same,inhibition of growth at 30 µg/mL,[11],96.8%
same,inhibition of growth at 30 µg/mL,[12],96.5%
same,MIC90,[13],> 100 µg/mL
same,selectivity ratio,[14],1
same,inhibition of growth at 3 µg/mL,[15],93%
same,inhibition of growth at 10 µg/mL,[16],94.3%
same,IC50,[17],0.526 µg/mL
same,MIC,[17],1.95 µg/mL
same,IC50,[18],0.475 µg/mL
same,MIC,[18],1.14 µg/mL
same,inhibition of growth at 3 µg/mL,[19],94.3%
same,inhibition of growth at 10 µg/mL,[20],94.4%
same,IC50,[21],0.18 µg/mL
same,MIC90,[21],> 100 µg/mL
same,selectivity ratio,[22],1
same,inhibition of growth at 10 µg/mL,[23],93.8%
same,inhibition of growth at 10 µg/mL,[24],95.8%
same,GI50,[25]; HCT116 cells,55.6 µg/mL
same,GI90,[25]; hct-116,> 100 µg/mL
same,MIC90,[26],> 100 µg/mL
same,inhibition of growth at 30 µg/mL,[27],98.4%
same,IC50,[28],0.453 µg/mL
same,MIC,[28],1.84 µg/mL
same,selectivity ratio,[29],1
same,IC50,[30],0.416 µg/mL
same,MIC,[30],1.05 µg/mL
CC1(C)S[C@@H]2[C@H](NC(=O)[C@H](N)c3ccccc3)C(=O)N2[C@H]1C(=O)O [AMPICILLIN],MIC,[17],10.3 µg/mL
same,MIC,[18],1.46 µg/mL
same,MIC,[28],1 µg/mL
same,MIC,[30],4.36 µg/mL
NC[C@H]1O[C@H](O[C@H]2[C@H](O)[C@@H](O[C@H]3O[C@H](CO)[C@@H](O)[C@H](N)[C@H]3O)[C@H](N)C[C@@H]2N)[C@H](O)[C@@H](O)[C@@H]1O [KANAMYCIN],MIC,[17],1.35 µg/mL
same,MIC,[18],1.62 µg/mL
same,MIC,[28],> 30 µg/mL
same,MIC,[30],0.49 µg/mL
